Assay results published in publication PMC3065392 (Lipids, 2010).

Target: T1, ADRP (adipose differentiation-related protein) (Mus musculus, UniProt P43883)
T1 sequence (P43883 2-425): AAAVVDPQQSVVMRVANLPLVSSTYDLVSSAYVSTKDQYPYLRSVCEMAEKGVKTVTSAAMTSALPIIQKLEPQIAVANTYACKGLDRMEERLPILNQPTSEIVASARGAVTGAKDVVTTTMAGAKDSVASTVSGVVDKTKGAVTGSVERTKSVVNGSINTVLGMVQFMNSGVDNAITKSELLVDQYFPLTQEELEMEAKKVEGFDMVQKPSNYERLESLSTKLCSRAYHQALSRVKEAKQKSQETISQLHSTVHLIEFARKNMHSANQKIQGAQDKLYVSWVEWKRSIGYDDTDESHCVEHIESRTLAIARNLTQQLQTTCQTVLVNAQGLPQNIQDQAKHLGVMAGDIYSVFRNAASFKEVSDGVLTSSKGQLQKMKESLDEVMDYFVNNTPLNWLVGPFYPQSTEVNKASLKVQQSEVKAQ
Assay: fluorescence saturation binding titration, single-site fit
Method in brief: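 Stepwise titration of the NBD-labelled lipid (NBD-sphingomyelin or NBD-phosphatidylcholine, 100 µM stock) into ADRP (180 nM) in 10 mM phosphate buffer, pH 7.4. After each addition, samples were mixed 3–4 min at 25°C and the NBD probe was excited; emission 490–600 nm was integrated and corrected for blank and background. Kd and Bmax come from a single-site fit of three independent measurements (mean ± SE).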

Structure (SMILES) | Kd [nM]
CCCCCCCCCCCCC/C=C/[C@@H](O)[C@H](COP(=O)([O-])OCC[N+](C)(C)C)NC(=O)CCCCCNc1ccc([N+](=O)[O-])c2nonc12 [NBD-sphingomyelin, 6-((N-(7-nitrobenz-2-oxa-1,3-diazol-4-yl)amino)-hexanoyl)sphingosyl-phosphocholine] | 257 ± 64
CCCCCCCCCCCCCCCC(=O)OC[C@H](COP(=O)([O-])OCC[N+](C)(C)C)OC(=O)CCCCCNc1ccc([N+](=O)[O-])c2nonc12 [NBD-phosphatidylcholine, 2-(6-(7-nitrobenz-2-oxa-1,3-diazol-4-yl)amino)hexanoyl-1-hexadecanoyl-sn-glycero-3-phosphocholine] | 15 ± 3
